{"data": "Assay results of several laboratories", "target": "Carbonic anhydrase 2 (CA2, Homo sapiens, UniProt P00918)", "effect on": "enzyme activity", "action": "inhibitor", "note": "Each line is one published result; the experiments were not run side by side."}
{"test": "stopped-flow", "Ki [nM]": 14.1, "SMILES": "NS(=O)(=O)c1nnc(NC(=O)CN2CCC(F)CC2)s1"}
{"test": "absorbance", "Ki [nM]": 9590, "SMILES": "O=C(O)COCCN1CCN(C(c2ccccc2)c2ccc(Cl)cc2)CC1 (centres unmarked)"}
{"Ki [nM]": 716, "SMILES": "CC(C)CNC(=S)N/N=C/c1ccc(N2CCC(O)CC2)cc1"}
{"test": "absorbance", "Ki [nM]": 7440, "SMILES": "O=c1[nH]c(=O)n([C@H]2C[C@H](O)[C@@H](CO)O2)cc1/C=C/Br"}
{"Ki [nM]": 482, "SMILES": "OC1CCN(c2ccc(/C=N/NC(=S)NC3CCCCC3)cc2)CC1"}
{"test": "absorbance", "Ki [nM]": 7910, "SMILES": "OC(Cn1cncn1)(Cn1cncn1)c1ccc(F)cc1F"}
{"test": "stopped-flow", "Ki [nM]": 4.9, "SMILES": "NS(=O)(=O)c1nnc(NC(=O)C(F)CC2CCCCC2)s1 (centres unmarked)"}
{"test": "stopped-flow", "Ki [nM]": "> 100000", "SMILES": "Cc1c(Cl)c(=O)oc2cc(OCCCCSC#N)ccc12"}
{"test": "stopped-flow", "Ki [nM]": 22.3, "SMILES": "CC1CCC(CC(=O)Nc2nnc(S(N)(=O)=O)s2)CC1 (centres unmarked)"}
{"test": "absorbance", "Ki [nM]": 11500, "SMILES": "OCCOCCN1CCN(C(c2ccccc2)c2ccc(Cl)cc2)CC1 (centres unmarked)"}
{"test": "stopped-flow", "Ki [nM]": 50.8, "SMILES": "NS(=O)(=O)c1nnc(NC(=O)C2CC23CCCOC3)s1 (centres unmarked)"}
{"Ki [nM]": 507, "SMILES": "OC1CCN(c2ccc(/C=N/NC(=S)Nc3ccccc3)cc2)CC1"}
{"test": "absorbance", "Ki [nM]": 13000, "SMILES": "Cn1cnc([N+](=O)[O-])c1Sc1ncnc2nc[nH]c12"}
{"Ki [nM]": 436, "SMILES": "Cc1cccc(C)c1NC(=S)N/N=C/c1ccc(N2CCC(O)CC2)cc1"}
{"test": "stopped-flow", "Ki [nM]": 31.5, "SMILES": "CC1CCCC(C(=O)Nc2nnc(S(N)(=O)=O)s2)C1 (centres unmarked)"}
{"test": "absorbance", "Ki [nM]": 8970, "SMILES": "C[C@H]1c2cccc(O)c2C(=O)C2=C(O)[C@]3(O)C(=O)C(C(N)=O)=C(O)[C@@H](N(C)C)[C@@H]3[C@@H](O)[C@@H]21"}
{"Ki [nM]": 778, "SMILES": "Cc1ccc(CNC(=S)N/N=C/c2ccc(N3CCC(O)CC3)cc2)cc1"}
{"test": "stopped-flow", "Ki [nM]": "> 100000", "SMILES": "N#CSCCCCOc1ccc2c(-c3ccccc3)cc(=O)oc2c1"}
{"Ki [nM]": 334, "SMILES": "OC1CCN(c2ccc(/C=N/NC(=S)Nc3ccc(Br)cc3)cc2)CC1"}
{"test": "stopped-flow", "Ki [nM]": 29.6, "SMILES": "CC1(C(=O)Nc2nnc(S(N)(=O)=O)s2)CCC1"}
